Results from ChEMBL document CHEMBL3271969, “2-pyridylimidazoles as inhibitors of xanthine oxidase” (J Med Chem, 1977).

Columns and labels:
[1] = Association constant, apparent pKa of the compound; format: physicochemical
[2] = Dissociation constant, apparent pKa of the compound; format: physicochemical
[3] = target: T1, Xanthine dehydrogenase/oxidase (Bos taurus, UniProt P80457); experiment: Inhibition of bovine xanthine oxidase; conditions: read-out: I50
[4] = target: T1, Xanthine dehydrogenase/oxidase; experiment: Inhibition of bovine xanthine oxidase at 2 X 10^-5 M; conditions: cattle; for inhibition (INH): 20 µM
Method in brief: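 Bovine xanthine oxidase, diluted 1:300 to give ΔOD292 of 0.09–0.12 per min, starts the reaction in 0.05 M phosphate buffer pH 7.5 with hypoxanthine at 3×10^-5 M plus inhibitor.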

T1 sequence (P80457 whole entry): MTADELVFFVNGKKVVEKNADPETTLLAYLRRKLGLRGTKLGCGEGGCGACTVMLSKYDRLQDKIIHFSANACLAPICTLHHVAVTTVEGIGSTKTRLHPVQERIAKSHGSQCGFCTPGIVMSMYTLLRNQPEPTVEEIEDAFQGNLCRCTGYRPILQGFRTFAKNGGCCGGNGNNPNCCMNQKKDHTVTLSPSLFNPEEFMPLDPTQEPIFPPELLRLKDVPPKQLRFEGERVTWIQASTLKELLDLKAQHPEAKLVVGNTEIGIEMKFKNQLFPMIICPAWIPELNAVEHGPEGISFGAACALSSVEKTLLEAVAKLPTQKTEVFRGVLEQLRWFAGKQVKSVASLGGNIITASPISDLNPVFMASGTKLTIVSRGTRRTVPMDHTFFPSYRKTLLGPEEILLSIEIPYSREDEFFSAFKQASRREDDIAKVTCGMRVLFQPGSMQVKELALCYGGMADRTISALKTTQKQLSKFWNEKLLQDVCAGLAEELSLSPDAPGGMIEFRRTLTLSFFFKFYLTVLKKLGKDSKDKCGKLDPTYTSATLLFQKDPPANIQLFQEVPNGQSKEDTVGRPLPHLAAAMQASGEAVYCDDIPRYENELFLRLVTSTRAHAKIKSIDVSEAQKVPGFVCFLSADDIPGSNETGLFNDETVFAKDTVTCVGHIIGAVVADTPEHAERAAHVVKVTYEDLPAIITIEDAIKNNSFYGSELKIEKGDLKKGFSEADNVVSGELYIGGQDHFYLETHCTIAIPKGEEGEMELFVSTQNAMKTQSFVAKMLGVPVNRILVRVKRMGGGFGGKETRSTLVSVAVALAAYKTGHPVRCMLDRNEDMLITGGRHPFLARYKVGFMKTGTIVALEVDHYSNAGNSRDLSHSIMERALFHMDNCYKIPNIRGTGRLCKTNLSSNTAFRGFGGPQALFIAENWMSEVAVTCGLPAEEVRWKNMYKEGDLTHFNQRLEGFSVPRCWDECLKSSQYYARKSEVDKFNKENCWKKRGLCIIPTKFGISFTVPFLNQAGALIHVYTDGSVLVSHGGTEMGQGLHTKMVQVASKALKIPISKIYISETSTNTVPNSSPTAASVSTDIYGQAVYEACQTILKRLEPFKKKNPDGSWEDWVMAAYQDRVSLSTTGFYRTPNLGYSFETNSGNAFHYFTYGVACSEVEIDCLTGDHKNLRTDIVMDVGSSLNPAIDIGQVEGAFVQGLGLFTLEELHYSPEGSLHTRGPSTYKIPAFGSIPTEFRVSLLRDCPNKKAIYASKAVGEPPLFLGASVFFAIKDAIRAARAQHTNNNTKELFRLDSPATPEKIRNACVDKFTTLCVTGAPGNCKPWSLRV

Structure (SMILES) | IC50 [3] | inhibition (INH) [4] | other results
N#Cc1nc(-c2cccnc2)[nH]c1C#N | 35 µM |  | 
Clc1cc2nc(-c3ccncc3)[nH]c2cc1Cl | 15 µM |  | pKa [1]: 3; pKa [2]: 9.33
c1cncc(-c2nc3cccnc3[nH]2)c1 |  | Not Active | 
N#Cc1cnc(-c2ccncc2)[nH]1 | 5.6 µM |  | 
NC(=O)c1nc(-c2cccnc2)[nH]c1C(N)=O |  | Not Active | 
O=C(O)c1nc(-c2cccnc2)[nH]c1C(=O)O | 1 µM |  | 
NC(=O)c1nc(-c2ccncc2)[nH]c1C(N)=O |  |  | inhibition at 20 µM [4]: 14%
Clc1nc(-c2cccnc2)[nH]c1Cl |  |  | inhibition at 20 µM [4]: 29%
c1cc(-c2ncc[nH]2)ccn1 |  | Not Active | 
c1cncc(-c2nc3cnccc3[nH]2)c1 |  |  | inhibition at 20 µM [4]: 23%
c1cncc(-c2ncc[nH]2)c1 |  | Not Active | 
c1ccc2[nH]c(-c3ccncc3)nc2c1 |  | Not Active | pKa [1]: 3.85; pKa [2]: 10.9
O=[N+]([O-])c1c[nH]cn1 |  | Not Active | pKa [2]: 9
COC(=O)c1nc(-c2ccncc2)[nH]c1C(=O)OC |  | Not Active | pKa [1]: 3.98; pKa [2]: 7.15
Cc1cnc(-c2cccnc2)[nH]1 |  | Not Active | 
N#Cc1nc(-c2ccncc2)[nH]c1C#N | 0.02 µM |  | 
O=C(O)c1cnc(-c2ccncc2)[nH]1 |  |  | inhibition at 20 µM [4]: 34%
c1cnc2[nH]c(-c3ccncc3)nc2c1 |  | Not Active | 
Clc1ccc2[nH]c(-c3ccncc3)nc2c1 |  |  | pKa [1]: 3.5; pKa [2]: 10
COC(=O)c1cnc(-c2ccncc2)[nH]1 |  |  | inhibition at 20 µM [4]: 10%
N#Cc1nc(-c2ccncc2)[nH]c1C(N)=O | 0.5 µM |  | 

Now from value to molecule, other results behind:

IC50 [3] | inhibition (INH) [4] | Structure (SMILES) | other results
40 µM |  | FC(F)(F)c1cnc(-c2cccnc2)[nH]1 | pKa [1]: 3.5; pKa [2]: 10.2
 | Not Active | COC(=O)c1nc(-c2cccnc2)[nH]c1C(=O)OC | 
0.35 µM |  | O=[N+]([O-])c1cnc(-c2ccncc2)[nH]1 | 
 | Not Active | Cc1cnc(-c2ccncc2)[nH]1 | 
2 µM |  | FC(F)(F)c1cnc(-c2ccncc2)[nH]1 | pKa [1]: 3.76; pKa [2]: 9.73
5.8 µM |  | O=C(O)c1nc(-c2ccncc2)[nH]c1C(=O)O | 
 | Not Active | Clc1ccc2nc(-c3cccnc3)[nH]c2c1 | 
20 µM |  | Brc1nc(-c2cccnc2)[nH]c1Br | 
13 µM |  | c1cc(-c2nc3cnccc3[nH]2)ccn1 | 
1.3 µM |  | O=[N+]([O-])c1cnc(-c2cccnc2)[nH]1 | 
